Here are results for 24 compounds from ChEMBL document CHEMBL1155007, “Synthesis and monoamine transporter binding properties of 2beta-[3'-(substituted benzyl)isoxazol-5-yl]- and 2beta-[3'-methyl-4'-(substituted phenyl)isoxazol-5-yl]-3beta-(substituted phenyl)tropanes” (Bioorg Med Chem, 2008).

A word on the pIC50: it is −log10 of the IC50, conventionally taken in molar units. Read a low pIC50 as a high IC50. The term pKi denotes the negative decadic logarithm of the Ki, by convention in mol/L.

The target of experiment [1] is Sodium-dependent dopamine transporter (Homo sapiens, UniProt Q01959). Put plainly: Displacement of [3H]WIN-35428 from DAT. The gist of the method: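 Competitive radioligand binding at the dopamine transporter, with 0.5 nM [3H]WIN35,428 as the final radioligand concentration. Compounds were tested as HCl salts. Values are means ± standard error of three or four experiments, each run in duplicate.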
Sequence of Sodium-dependent dopamine transporter (Q01959 whole entry): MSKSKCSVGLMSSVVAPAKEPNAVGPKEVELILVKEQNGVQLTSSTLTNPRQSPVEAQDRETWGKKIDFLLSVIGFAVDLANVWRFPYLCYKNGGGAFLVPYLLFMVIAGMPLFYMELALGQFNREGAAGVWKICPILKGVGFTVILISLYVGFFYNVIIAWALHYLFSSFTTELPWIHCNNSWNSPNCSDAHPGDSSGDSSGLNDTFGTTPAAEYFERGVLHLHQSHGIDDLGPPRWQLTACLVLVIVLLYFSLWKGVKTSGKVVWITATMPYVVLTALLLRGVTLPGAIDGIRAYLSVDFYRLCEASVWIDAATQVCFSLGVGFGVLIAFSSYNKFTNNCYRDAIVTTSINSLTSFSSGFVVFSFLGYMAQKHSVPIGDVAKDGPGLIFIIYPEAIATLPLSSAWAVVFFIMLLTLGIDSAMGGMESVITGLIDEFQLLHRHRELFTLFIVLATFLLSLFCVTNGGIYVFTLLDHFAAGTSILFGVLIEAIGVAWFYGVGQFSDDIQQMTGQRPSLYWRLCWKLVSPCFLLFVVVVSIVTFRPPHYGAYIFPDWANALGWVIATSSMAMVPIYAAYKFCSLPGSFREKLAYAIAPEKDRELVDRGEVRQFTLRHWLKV
A general note: In a radioligand displacement assay an active substance lowers the binding of a labelled ligand.

For experiment [2], the target named is Sodium-dependent serotonin transporter (Homo sapiens, UniProt P31645). Put plainly: Displacement of [3H]paroxetine from 5HTT. The gist of the method:
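Competitive radioligand binding at the serotonin transporter, with 0.2 nM [3H]paroxetine as the final radioligand concentration. Compounds were tested as HCl salts. Values are means ± standard error of three or four experiments, each run in duplicate.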

The target of experiment [3] is Sodium-dependent noradrenaline transporter (Homo sapiens, UniProt P23975). Put plainly: Displacement of [3H]nisoxetine from NET.
Sequence of Sodium-dependent noradrenaline transporter (P23975 whole entry): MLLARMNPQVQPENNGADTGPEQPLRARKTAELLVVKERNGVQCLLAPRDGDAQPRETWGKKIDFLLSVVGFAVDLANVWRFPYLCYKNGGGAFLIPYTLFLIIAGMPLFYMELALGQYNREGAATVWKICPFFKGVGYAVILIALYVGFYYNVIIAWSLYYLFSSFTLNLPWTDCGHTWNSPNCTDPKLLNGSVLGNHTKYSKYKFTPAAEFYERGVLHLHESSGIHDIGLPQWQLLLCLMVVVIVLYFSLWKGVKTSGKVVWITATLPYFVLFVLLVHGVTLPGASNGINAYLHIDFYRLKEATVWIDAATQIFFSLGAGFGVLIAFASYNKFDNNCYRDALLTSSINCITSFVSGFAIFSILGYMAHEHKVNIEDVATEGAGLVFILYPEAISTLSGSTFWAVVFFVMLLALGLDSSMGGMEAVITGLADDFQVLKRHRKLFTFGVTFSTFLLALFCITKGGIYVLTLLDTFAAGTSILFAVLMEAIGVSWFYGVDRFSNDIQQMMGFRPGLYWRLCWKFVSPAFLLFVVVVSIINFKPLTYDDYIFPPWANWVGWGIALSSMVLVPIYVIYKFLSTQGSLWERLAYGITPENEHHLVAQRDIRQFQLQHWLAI

pIC50, pKi: −log10 of the molar value. Where only a bound is given, the exact number is not on record here.

Sequence of Sodium-dependent serotonin transporter (P31645 whole entry): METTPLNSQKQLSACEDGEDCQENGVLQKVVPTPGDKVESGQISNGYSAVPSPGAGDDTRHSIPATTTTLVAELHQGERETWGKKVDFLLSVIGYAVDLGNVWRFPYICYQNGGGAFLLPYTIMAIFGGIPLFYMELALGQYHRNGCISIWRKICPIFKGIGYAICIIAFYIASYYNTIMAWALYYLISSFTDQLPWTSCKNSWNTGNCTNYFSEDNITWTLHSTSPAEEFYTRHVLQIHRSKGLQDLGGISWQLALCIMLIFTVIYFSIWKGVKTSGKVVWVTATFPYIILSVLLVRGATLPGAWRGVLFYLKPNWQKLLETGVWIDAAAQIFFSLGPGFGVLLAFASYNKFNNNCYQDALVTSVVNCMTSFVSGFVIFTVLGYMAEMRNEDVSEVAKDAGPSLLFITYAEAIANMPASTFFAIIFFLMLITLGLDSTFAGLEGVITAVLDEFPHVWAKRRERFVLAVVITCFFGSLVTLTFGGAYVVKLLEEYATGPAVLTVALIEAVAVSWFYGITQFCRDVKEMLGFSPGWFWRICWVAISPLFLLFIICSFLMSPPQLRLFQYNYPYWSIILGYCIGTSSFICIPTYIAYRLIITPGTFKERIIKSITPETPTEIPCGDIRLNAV

Compound `COc1ccc(-c2cc([C@@H]3C4CCC(C[C@@H]3c3ccc(Cl)cc3)N4C)on2)cc1` (some centres not stated) had a negative-log IC50 (pIC50) in experiment [1] of 8.80. Also, the pKi in experiment [2] was 6.27; in experiment [3], 6.34.

In experiment [1], `COc1ccc(-c2cc([C@@H]3C4CCC(C[C@@H]3c3ccc(C)cc3)N4C)on2)cc1` (some centres not stated) showed a negative-log IC50 (pIC50) of 8.41. Moreover, the pKi in experiment [2] was 6.44; in experiment [3], 6.34.

Compound `Cc1ccc([C@H]2CC3CCC([C@H]2c2onc(C)c2-c2ccc(Cl)cc2)N3C)cc1` (some centres not stated) gave a pIC50 in experiment [1] of 7.18. The pKi in experiment [2] was 6.06; in experiment [3], 6.28.

The compound `COc1ccc(-c2c(C)noc2[C@@H]2C3CCC(C[C@@H]2c2ccc(Cl)cc2)N3C)cc1` (some centres not stated) had a negative-log IC50 (pIC50) in experiment [1] of 7.09. Besides, the negative logarithm of the Ki (pKi) in experiment [2] is 5.74; in experiment [3], less than 5.70.

With `Cc1ccc(-c2cc([C@@H]3C4CCC(C[C@@H]3c3ccc(Cl)cc3)N4C)on2)cc1` (some centres not stated), the negative-log IC50 (pIC50) in experiment [1] was 8.39. The pKi in experiment [2] is 6.28; in experiment [3], 5.99.

For the compound `Cc1ccc([C@H]2CC3CCC([C@H]2c2cc(-c4ccc(F)cc4)no2)N3C)cc1` (some centres not stated), the pIC50 in experiment [1] is 8.19. In addition, the negative logarithm of the Ki (pKi) in experiment [2] is less than 5.70; in experiment [3], 6.26.

In experiment [1], `Cc1ccc([C@H]2CC3CCC([C@H]2c2cc(-c4ccc(Cl)cc4)no2)N3C)cc1` (some centres not stated) showed a pIC50 of 8.06. Moreover, the negative logarithm of the Ki (pKi) in experiment [2] and in experiment [3] was less than 5.70 in each case.

With `Cc1ccc([C@H]2CC3CCC([C@H]2c2onc(C)c2-c2ccc(F)cc2)N3C)cc1` (some centres not stated), in experiment [1], the negative-log IC50 (pIC50) was 7.12. Besides, the negative logarithm of the Ki (pKi) is less than 5.70 in experiment [2] and 6.46 in experiment [3].

`Cc1noc([C@@H]2C3CCC(C[C@@H]2c2ccc(Cl)cc2)N3C)c1-c1ccc(Cl)cc1` (some centres not stated) showed a pIC50 in experiment [1] of 7.16. Moreover, the figures for the negative logarithm of the Ki (pKi) in experiment [2] and in experiment [3] were 6.41 and 6.10, respectively.

For `Cc1ccc([C@H]2CC3CCC([C@H]2c2cc(Cc4ccc(F)cc4)no2)N3C)cc1` (some centres not stated), the negative logarithm of the IC50 (pIC50) in experiment [1] was 8.23. For the same compound, the negative-log Ki (pKi) in experiment [2] is 6.95; in experiment [3], 6.34.

As for `Cc1ccc([C@H]2CC3CCC([C@H]2c2cc(Cc4ccc(Cl)cc4)no2)N3C)cc1` (some centres not stated), in experiment [1], the negative logarithm of the IC50 (pIC50) was 7.65. The pKi in experiment [2] is 7.07; in experiment [3], 6.08.

In experiment [1], `Cc1ccc(Cc2cc([C@@H]3C4CCC(C[C@@H]3c3ccc(C)cc3)N4C)on2)cc1` (some centres not stated) gave a pIC50 of 8.16. In addition, the negative logarithm of the Ki (pKi) was 7.05 in experiment [2] and 6.11 in experiment [3].

With `COc1ccc(Cc2cc([C@@H]3C4CCC(C[C@@H]3c3ccc(Cl)cc3)N4C)on2)cc1` (some centres not stated), in experiment [1], the negative logarithm of the IC50 (pIC50) is 8.21. Further, the figures for the pKi in experiment [2] and in experiment [3] were 7.84 and 6.46, respectively.

Consider `COc1ccc(Cc2cc([C@@H]3C4CCC(C[C@@H]3c3ccc(C)cc3)N4C)on2)cc1` (some centres not stated), for which, in experiment [1], the pIC50 is 8.02. The pKi in experiment [2] is 7.39; in experiment [3] it was 6.45.

In turn, `COc1ccc(-c2c(C)noc2[C@@H]2C3CCC(C[C@@H]2c2ccc(C)cc2)N3C)cc1` (some centres not stated) showed a negative logarithm of the IC50 (pIC50) in experiment [1] of 6.92. For the same compound, the results for the negative logarithm of the Ki (pKi) in experiment [2] and in experiment [3] were less than 5.70 and 5.89, respectively.

`CN1C2CCC1[C@@H](c1cc(Cc3ccc(F)cc3)no1)[C@@H](c1ccc(Cl)cc1)C2` (some centres not stated) gave a negative-log IC50 (pIC50) in experiment [1] of 8.07. The pKi in experiment [2] is 7.14; in experiment [3], 6.36.

In experiment [1], `Cc1ccc(-c2c(C)noc2[C@@H]2C3CCC(C[C@@H]2c2ccc(C)cc2)N3C)cc1` (some centres not stated) gave a negative logarithm of the IC50 (pIC50) of 6.76. The negative-log Ki (pKi) in experiment [2] was 6.00; in experiment [3], less than 5.70.

The compound `CN1C2CCC1[C@@H](c1cc(-c3ccc(F)cc3)no1)[C@@H](c1ccc(Cl)cc1)C2` (some centres not stated) showed a negative-log IC50 (pIC50) in experiment [1] of 8.73. For the same compound, the negative-log Ki (pKi) is 6.18 in experiment [2] and 6.26 in experiment [3].

In experiment [1], `Cc1noc([C@@H]2C3CCC(C[C@@H]2c2ccc(Cl)cc2)N3C)c1-c1ccc(F)cc1` (some centres not stated) showed a pIC50 of 6.95. Also, the negative-log Ki (pKi) in experiment [2] was 6.04; in experiment [3], 6.33.

Turning to `Cc1ccc(-c2cc([C@@H]3C4CCC(C[C@@H]3c3ccc(C)cc3)N4C)on2)cc1` (some centres not stated), the negative logarithm of the IC50 (pIC50) in experiment [1] is 7.89. The pKi in experiment [2] and in experiment [3] was less than 5.70 in each case.

The compound `CN1C2CCC1[C@@H](c1cc(-c3ccc(Cl)cc3)no1)[C@@H](c1ccc(Cl)cc1)C2` (some centres not stated) had a negative logarithm of the IC50 (pIC50) in experiment [1] of 8.19. Also, the negative-log Ki (pKi) in experiment [2] and in experiment [3] was less than 5.70 each time.

In experiment [1], `Cc1ccc(-c2c(C)noc2[C@@H]2C3CCC(C[C@@H]2c2ccc(Cl)cc2)N3C)cc1` (some centres not stated) gave a pIC50 of 6.87. The pKi is 6.53 in experiment [2] and less than 5.70 in experiment [3].

The compound `Cc1ccc(Cc2cc([C@@H]3C4CCC(C[C@@H]3c3ccc(Cl)cc3)N4C)on2)cc1` (some centres not stated) showed a negative logarithm of the IC50 (pIC50) in experiment [1] of 7.66. Moreover, the pKi was 7.37 in experiment [2] and 5.96 in experiment [3].

As for `CN1C2CCC1[C@@H](c1cc(Cc3ccc(Cl)cc3)no1)[C@@H](c1ccc(Cl)cc1)C2` (some centres not stated), the negative-log IC50 (pIC50) in experiment [1] is 7.76. Also, the values for the pKi in experiment [2] and in experiment [3] were 7.10 and 6.17, respectively.
